Source: ChEMBL document CHEMBL1155808, “Antitumor activity of bis-indole derivatives” (J Med Chem, 2008)
Calls of active or inactive are those of the source. The calls are words filed in the database; no cut-off is given here.

Tests used:
[1] = Inhibition of plasma membrane electron transport pathway in human Mo7e cells by WST1 reduction assay; type: cell-based
In short: (§1)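 Cells at 10^5 per well in 0.1 ml pretreated 30 min with compound in DMSO (<0.1% final), then WST-1/mPMS added (final 500 µM and 20 µM); WST-1 reduction followed in real time at 450 nm; averages ± S.E.M. of four independent experiments.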

[2] = Cytotoxicity against human prostate cancer cells; type: functional; settings: Cancer cell lines; for CC50: read-out: pLC50 (the source's name) (converted); for TGI: read-out: pTGI (converted)
In short: (§2)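 NCI 60-cell-line human tumour screen, with subpanels for leukemia, melanoma, lung, colon, kidney, ovary, breast, prostate and CNS. Compounds were dissolved in DMSO and tested at five ten-fold dilutions, highest 10^-4 M (10^-3 M for some). Endpoints were GI50, TGI and LC50, reported as negative log molar. Some compounds were assayed once, others two or three times.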

[3] = Inhibition of plasma membrane electron transport pathway in human HEL cells by WST1 reduction assay; type: cell-based; in short: as §1
MCF7 [4] = experiment: Cytotoxicity against human MCF7 cells; type: functional, cell-based
[5] = Cytotoxicity against human colon cancer cells; type: functional; settings: Cancer cell lines; for CC50: read-out: pLC50 (the source's name) (converted); in short: as §2
MCF7 [6] = experiment: Inhibition of proteasome in human MCF7 cells assessed as increase in stability of BCA2 protein at 1 umol/L in presence of cyclohexamide after 16 hrs by Western blot
In short: (§3)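 MCF7 cells, 1×10^6 seeded per well, grown overnight; cycloheximide 100 μmol/L added alone or with MG-132 (10 μmol/L) or compound, total 8 and 16 h; lysates Western blotted with anti-BCA2, anti-C-erbB2 and β-actin antibodies; BCA2 and C-erbB2 levels expressed relative to β-actin by densitometry.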

[7] = Inhibition of plasma membrane electron transport pathway in human B1647 cells by WST1 reduction assay; type: cell-based; in short: as §1
HEL = experiment: Antiproliferative activity against human HEL cells after 48 hrs by MTT assay; type: functional, cell-based
Mo7e = experiment: Antiproliferative activity against human Mo7e cells after 48 hrs by MTT assay; type: functional, cell-based
MCF7 [8] = experiment: Effect on C-erbB2 protein stability in human MCF7 cells at 10 umol/L in presence of cyclohexamide by Western blot; type: functional, cell-based; in short: as §3
B1647 = experiment: Antiproliferative activity against human B1647 cells after 48 hrs by MTT assay; type: functional, cell-based
Hs-578T = experiment: Cytotoxicity against human Hs578T cells; type: functional, cell-based
In short: (§4)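 MTT cytotoxicity assay in breast cancer cell lines; proliferation expressed as percent growth inhibition relative to vehicle-treated control cells; IC50 reported.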

Mus musculus [9] = experiment: Toxicity in ip dosed mouse assessed as maximum tolerated dose after 14 days; type: organism-based; settings: in vivo, 336 h
In short: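 Mice received a single i.p. injection of 400 mg/kg. If the animal survived 14 days, MTD was 400 mg/kg. If it died, the dose was lowered to 200 mg/kg and then halved repeatedly until a tolerated dose was found, which was taken as the MTD.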

MCF7 [10] = experiment: Effect on beta-actin stability in human MCF7 cells at 10 umol/L in presence of cyclohexamide by Western blot; type: functional, cell-based; in short: as §3
[11] = Cytotoxicity against human melanoma cells; type: functional; settings: Melanoma cell; for CC50: read-out: pLC50 (the source's name) (converted)
HL-60 = experiment: Cytotoxicity against human HL60 cells after 48 hrs by MTT assay; type: functional, cell-based; settings: HL-60, 48 h
[12] = Cytotoxicity against human ovarian cancer cells; type: functional; settings: Cancer cell lines; for CC50: read-out: pLC50 (the source's name) (converted); for TGI: read-out: pTGI (converted)
[13] = Inhibition of plasma membrane electron transport pathway in human HL60 cells by WST1 reduction assay; type: cell-based; settings: HL-60; in short: as §1
MDA-MB-231 = experiment: Cytotoxicity against human MDA-MB-231 cells; type: functional, cell-based
[14] = Cytotoxicity against human renal cancer cells; type: functional; settings: Cancer cell lines; for CC50: read-out: pLC50 (the source's name) (converted); for TGI: read-out: pTGI (converted); in short: as §2
[15] = Cytotoxicity against human central nervous system cancer cells; type: functional; settings: Cancer cell lines; for CC50: read-out: pLC50 (the source's name) (converted); for TGI: read-out: pTGI (converted); in short: as §2
[16] = Inhibition of plasma membrane electron transport pathway in mitochondrial gene-knockout human HL60p'0 cells by WST1 reduction assay; in short: as §1
[17] = Cytotoxicity against human breast cancer cells; type: functional; settings: Cancer cell lines; for CC50: read-out: pLC50 (the source's name) (converted); for TGI: read-out: pTGI (converted); in short: as §4
[18] = Cytotoxicity against human mitochondrial gene-knockout human HL60p'0 cells after 48 hrs by MTT assay; type: functional, cell-based
[19] = Cytotoxicity against human leukemia cells; type: functional; settings: Leukemia cell; for CC50: read-out: pLC50 (the source's name) (converted); for TGI: read-out: pTGI (converted); in short: as §2
[20] = Cytotoxicity against human Non-small cell lung carcinoma cells; type: functional; settings: for CC50: read-out: pLC50 (the source's name) (converted); for TGI: read-out: pTGI (converted); in short: as §2
[21] = Antitumor activity against human HL60(TB) cells xenografted in mouse assessed as effect on tumor growth at 134 mg/kg, ip dosed as Q4Dx3, day 7 schedule measured on day 19 relative to control; type: functional, HL-60(TB); settings: route intraperitoneal
[22] = Antitumor activity against human HL60(TB) cells xenografted in mouse assessed as net log cell kill at 200 mg/kg, ip dosed as Q4Dx3, day 7 schedule relative to control; type: functional, HL-60(TB); settings: route intraperitoneal
Mus musculus [23] = experiment: Toxicity in human HL60(TB) cells xenografted mouse assessed as drug induced death at 134 mg/kg, ip dosed as Q4Dx3, day 7 schedule measured on day 14; type: organism-based; set-up: dose 134 mg/kg, route intraperitoneal; settings: in vivo
Mus musculus [24] = experiment: Toxicity in human HL60(TB) cells xenografted mouse assessed as drug induced death at 200 mg/kg, ip dosed as Q4Dx3, day 7 schedule measured on day 14; type: organism-based; set-up: dose 200 mg/kg, route intraperitoneal; settings: in vivo
[25] = Antitumor activity against human HL60(TB) cells xenografted in mouse assessed as tumor growth delay at 134 mg/kg, ip dosed as Q4Dx3, day 7 schedule relative to control; type: functional, HL-60(TB); settings: route intraperitoneal
[26] = Antitumor activity against human HL60(TB) cells xenografted in mouse assessed as effect on tumor growth at 200 mg/kg, ip dosed as Q4Dx3, day 7 schedule measured on day 19 relative to control; type: functional, HL-60(TB); settings: route intraperitoneal
Mus musculus [27] = experiment: Toxicity in human HL60(TB) cells xenografted mouse assessed as drug induced death at 90 mg/kg, ip dosed as Q4Dx3, day 7 schedule measured on day 22; type: organism-based; set-up: dose 90 mg/kg, route intraperitoneal; settings: in vivo
[28] = Antitumor activity against human HL60(TB) cells xenografted in mouse assessed as net log cell kill at 134 mg/kg, ip dosed as Q4Dx3, day 7 schedule relative to control; type: functional, HL-60(TB); settings: route intraperitoneal
Mus musculus [29] = experiment: Toxicity in human HL60(TB) cells xenografted mouse assessed as mean net weight loss at 90 mg/kg, ip dosed as Q4Dx3, day 7 schedule measured on day 22; type: organism-based; set-up: dose 90 mg/kg, route intraperitoneal; settings: in vivo
[30] = Antitumor activity against human HL60(TB) cells xenografted in mouse assessed as tumor growth delay at 200 mg/kg, ip dosed as Q4Dx3, day 7 schedule relative to control; type: functional, HL-60(TB); settings: route intraperitoneal
[31] = Antitumor activity against human HL60(TB) cells xenografted in mouse assessed as tumor growth delay at 90 mg/kg, ip dosed as Q4Dx3, day 7 schedule relative to control; type: functional, HL-60(TB); settings: route intraperitoneal
Mus musculus [32] = experiment: Toxicity in human HL60(TB) cells xenografted mouse assessed as mean net weight loss at 200 mg/kg, ip dosed as Q4Dx3, day 7 schedule measured on day 14; type: organism-based; set-up: dose 200 mg/kg, route intraperitoneal; settings: in vivo
[33] = Antitumor activity against human HL60(TB) cells xenografted in mouse assessed as tumor growth delay at 90 mg/kg, ip dosed as Q4Dx3, day 7 schedule day 7 schedule measured on day 19 relative to control; type: functional, HL-60(TB); settings: route intraperitoneal
Mus musculus [34] = experiment: Toxicity in human HL60(TB) cells xenografted mouse assessed as mean net weight loss at 134 mg/kg, ip dosed as Q4Dx3, day 7 schedule measured on day 14; type: organism-based; set-up: dose 134 mg/kg, route intraperitoneal; settings: in vivo
[35] = Antitumor activity against human HL60(TB) cells xenografted in mouse assessed as net log cell kill at 90 mg/kg, ip dosed as Q4Dx3, day 7 schedule relative to control; type: functional, HL-60(TB); settings: route intraperitoneal

O=C1Nc2cccc(Cl)c2/C1=C\c1cccc(/C=C2/C(=O)Nc3cccc(Cl)c32)n1
IC50 [1]: 15 µM | GI50 [2]: 0.437 µM | CC50 [2]: 15.8 µM | TGI [2]: 2.09 µM | IC50 [3]: 24 µM | IC50 (MCF7 [4]): 0.23 µM | GI50 [5]: 0.417 µM | CC50 [5]: 19.1 µM | fold change (FC) (MCF7 [6]): 2 | IC50 [7]: 30 µM | Activity (HEL): Active | Activity (Mo7e): Active | Activity (MCF7 [8]): inactive | Activity (B1647): Active | IC50 (Hs-578T): 0.4 µM | MTD (Mus musculus [9]): 400 mg/kg | Activity (MCF7 [10]): inactive | GI50 [11]: 0.589 µM | CC50 [11]: 15.8 µM | IC50 (HL-60): 3 µM | GI50 [12]: 0.501 µM | CC50 [12]: 30.9 µM | TGI [12]: 2.82 µM | IC50 [13]: > 117 µM | IC50 (MDA-MB-231): 0.3 µM | GI50 [14]: 0.427 µM | CC50 [14]: 7.59 µM | TGI [14]: 1.51 µM | GI50 [15]: 0.603 µM | CC50 [15]: 23.4 µM | TGI [15]: 2.82 µM | IC50 [16]: > 117 µM | GI50 [17]: 0.389 µM | CC50 [17]: 39.8 µM | TGI [17]: 3.31 µM | IC50 [18]: 3 µM | GI50 [19]: 0.0912 µM | CC50 [19]: 44.7 µM | TGI [19]: 1.91 µM | GI50 [20]: 0.676 µM | CC50 [20]: 34.7 µM | TGI [20]: 2.69 µM

COc1ccc2c(c1)/C(=C\c1cccc(/C=C3/C(=O)Nc4ccc(OC)cc43)n1)C(=O)N2
IC50 [1]: 30 µM | GI50 [2]: 1.66 µM | CC50 [2]: 69.2 µM | TGI [2]: 9.33 µM | T/C [21]: 6.4% | LCK [22]: -0.8 | IC50 [3]: 30 µM | Activity (Mus musculus [23]): Non-toxic | GI50 [5]: 0.794 µM | CC50 [5]: 30.9 µM | TGI ([5]; read-out: pTGI (converted)): 4.68 µM | Activity (Mus musculus [24]): Non-toxic | IC50 [7]: 30 µM | Activity (HEL): Active | Activity (Mo7e): Active | Activity [25]: -17% | Activity (B1647): Active | T/C [26]: 90% | Activity (Mus musculus [27]): Non-toxic | LCK [28]: -1.8 | Activity (Mus musculus [29]): 9.1% | Activity [30]: 48% | MTD (Mus musculus [9]): 400 mg/kg | GI50 [11]: 0.891 µM | CC50 [11]: 13.5 µM | Activity [31]: 25% | GI50 [12]: 1.12 µM | CC50 [12]: 46.8 µM | TGI [12]: 9.33 µM | Activity (Mus musculus [32]): 10% | IC50 [13]: > 117 µM | GI50 [14]: 1.45 µM | CC50 [14]: 24 µM | TGI [14]: 4.27 µM | GI50 [15]: 1.62 µM | CC50 [15]: 63.1 µM | TGI [15]: 12.9 µM | IC50 [16]: > 117 µM | T/C [33]: 138% | GI50 [17]: 1.48 µM | CC50 [17]: 81.3 µM | TGI [17]: 14.8 µM | GI50 [19]: 0.617 µM | CC50 [19]: 57.5 µM | TGI [19]: 3.8 µM | GI50 [20]: 1.7 µM | CC50 [20]: 43.7 µM | TGI [20]: 10.7 µM | Activity (Mus musculus [34]): 6.4% | LCK [35]: -1.1
